Reference: ChEMBL document CHEMBL4346668, “Novel multitarget inhibitors with antiangiogenic and immunomodulator properties” (Eur J Med Chem, 2019)
Calls of active or inactive are those of the source. No cut-off for these calls is given here.

Experiments:
HT-29 [1] = test: Antiproliferative activity against human HT-29 cells incubated for 2 days by MTT assay; type: functional, cell-based; conditions: HT-29, 48 h
How it was run: (§1)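 MTT assay. Cells seeded at 3 × 10³/well (HeLa, A549, HMEC-1, HEK-293) or 5 × 10³/well (HT-29, MCF-7) in their growth media with serial compound dilutions from 10 mM DMSO stocks. Incubated 2 days at 37 °C, 5% CO₂, then MTT added for 3 h and formazan dissolved in DMSO. A540 read and viability expressed versus untreated cells. IC₅₀ determined graphically; three independent experiments.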

MCF7 = test: Antiproliferative activity against human MCF7 cells incubated for 2 days by MTT assay; type: functional, cell-based; conditions: MCF7, 48 h; how it was run: as §1
HeLa = test: Antiproliferative activity against human HeLa cells incubated for 2 days by MTT assay; type: functional, cell-based; conditions: 48 h; how it was run: as §1
A549 [2] = test: Antiproliferative activity against human A549 cells incubated for 2 days by MTT assay; type: functional, cell-based; conditions: A549, 48 h; how it was run: as §1
HMEC-1 [3] = test: Antiproliferative activity against HMEC1 cells incubated for 2 days by MTT assay; type: cell-based; conditions: Homo sapiens, HMEC-1, 48 h; how it was run: as §1
HEK293 = test: Antiproliferative activity against HEK293 cells incubated for 2 days by MTT assay; type: cell-based; conditions: Homo sapiens, HEK293, 48 h; how it was run: as §1
[4] = biological target: Vascular endothelial growth factor receptor 2 (Homo sapiens) (UniProt P35968); test: Inhibition of VEGFR2 in HMEC1 cells assessed as phosphorylated Erk1/2 level at 10 uM incubated for 24 hrs by Western blot analysis relative to control; type: cell-based
How it was run: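 HMEC-1 lysates from the phospho-VEGFR-2 experiment (24 h compound, serum starvation, 30 min VEGF-165 stimulation) used at 100 µg protein for SDS gel electrophoresis and PVDF transfer. Blocked in 5% milk/TBST, then probed overnight at 4 °C with anti-phospho-ERK1/2 (T202/[…]) and an HRP secondary. Chemiluminescent detection; β-actin as internal control; quantified versus DMSO control.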

HMEC-1 [5] = test: Antiangiogenic activity against HMEC1 cells assessed as inhibition of tube formation incubated for 20 hrs by matrigel based tube formation assay; type: functional, Homo sapiens
How it was run: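 HMEC-1 cells in EGM-2MV medium seeded at 2 x 10⁴ cells/well on Matrigel (10 mg/mL, gelled 30 min at 37°C) and attached for 30 min. Compounds were added at different concentrations and tube formation was assessed after 20 h at 37°C. The minimum concentration at which inhibition began was reported. Data representative of three experiments.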

A549 [6] = test: Immunomodulatory activity in human A549 cells assessed as reduction in PD-L1 expression level at 100 uM incubated for 24 hrs by ELISA relative to control; type: functional; set-up: scale not given: the % may be the effect or the level left
How it was run: (§2)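 A549 cells (3·10⁵/well) treated 24 h with compound; final concentration 100 µM for some compounds and 15 µM for others per table footnote. Lysates protein-normalized by Bradford, and PD-L1 and c-Myc quantified by commercial ELISA kits as % of DMSO-treated cells. Mean ± SD of three experiments.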

A549 [7] = test: Immunomodulatory activity in human A549 cells assessed as reduction in c-Myc expression level at 100 uM incubated for 24 hrs by ELISA relative to control; type: functional; set-up: scale not given: the % may be the effect or the level left; how it was run: as §2
A549 [8] = test: Antiproliferative activity against human A549 cells at 200 uM incubated for 24 hrs in presence of Jurkat T cells by trypan blue staining based Neubauer chamber method relative to control; type: functional
How it was run: (§3)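 Co-culture of 5 × 10⁴ tumor cells/well with 2 × 10⁵ PD-1-expressing Jurkat T cells in 1.5 mL, treated 24 h with compound at 200 µM. Supernatant discarded; tumor cells trypsinized, stained with trypan blue and living cells counted in a Neubauer chamber. Proliferation inhibition (%) attributable to Jurkat presence reported; representative of three experiments.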

A549 [9] = test: Induction of apoptosis in human A549 cells assessed as apoptotic cells at 100 uM incubated for 24 hrs by FITC-Annexin V staining based flow cytometric analysis (reference value: 20%); type: functional
A549 [10] = test: Effect on VEGFR2 in human A549 cells assessed as membrane VEGFR2 level at 10 uM incubated for 24 hrs by flow cytometric analysis relative to control; type: functional
How it was run: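 A549 cells incubated 24 h with compound at 10 µM. Membrane VEGFR-2 (fixed cells) and total VEGFR-2 (permeabilized or lysate) stained with Alexa Fluor 647 anti-CD309 and quantified by flow cytometry relative to DMSO control; mean ± SD of three experiments.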

A549 [11] = test: Effect on VEGFR2 in human A549 cells assessed as total VEGFR2 level at 10 uM incubated for 24 hrs by flow cytometric analysis relative to control; type: functional
A549 [12] = test: Effect on VEGFR2 in human A549 cells assessed as reduction in membrane VEGFR2 level incubated for 24 hrs by confocal laser scanning microscopic method; type: functional, cell-based
How it was run: (§4)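 A549 cells on cover glass treated 24 h with compound at 10 µM, then permeabilized (PEM-Triton X-100 0.5%) and fixed (3.7% formaldehyde). Direct staining 2 h at 37°C in darkness with Alexa Fluor 647 anti-VEGFR-2. Confocal imaging with a 63x oil objective, excitation 650 nm, emission 665 nm.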

A549 [13] = test: Effect on VEGFR2 in human A549 cells assessed as inhibition of VEGFR2 protein internalization to nucleus incubated for 24 hrs by confocal laser scanning microscopic method; type: functional, cell-based; how it was run: as §4
HMEC-1 [14] = test: Effect on VEGFR2 in HMEC1 cells assessed as membrane VEGFR2 level at 10 uM incubated for 24 hrs by flow cytometric analysis relative to control; type: functional, Homo sapiens
How it was run: (§5)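 HMEC-1 cells exposed 24 h to compound. Membrane VEGFR-2 measured on fixed cells stained with Alexa Fluor 647 anti-CD309; total VEGFR-2 measured on lysates or permeabilized cells. Read by flow cytometry as % of DMSO control; mean ± SD of three experiments.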

HMEC-1 [15] = test: Effect on VEGFR2 in HMEC1 cells assessed as total VEGFR2 level at 10 uM incubated for 24 hrs by flow cytometric analysis relative to control; type: functional, Homo sapiens; how it was run: as §5
[16] = biological target: Vascular endothelial growth factor receptor 2 (Homo sapiens) (UniProt P35968); test: Inhibition of VEGFR2 in HMEC1 cells assessed as phosphorylated VEGFR2 level at 10 uM incubated for 24 hrs by sandwich ELISA; type: cell-based
How it was run: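 HMEC-1 cells (5 × 10⁵/well) grown to 80% confluence, starved 24 h in 0.1% FBS medium, then treated 24 h with compound. Stimulated with VEGF-165 100 ng/ml for 30 min at 37°C. Lysates Bradford-normalized; phospho-VEGFR-2 (Tyr1175) measured by sandwich ELISA, % of DMSO control.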

HMEC-1 [17] = test: Ratio of MAC for sorafenib to MAC of test compound for antiangiogenic activity against HMEC1 cells; type: functional, Homo sapiens
HMEC-1 [18] = test: Antiangiogenic activity against HMEC1 cells assessed as inhibition of neovascularization at 0.01 to 1 uM incubated for 20 hrs; type: functional, cell-based; conditions: Homo sapiens
How it was run: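 HMEC-1 cells seeded on Matrigel-coated wells (10 mg/mL Matrigel, gelled 30 min at 37°C) at 2 x 10⁴ cells/well in EGM-2MV medium and allowed to attach 30 min. Compound was then added at 1, 0.1 and 0.01 µM, and tube destruction was assessed after 20 h at 37°C by imaging.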

A549 [19] = test: Immunomodulatory activity in human A549 cells assessed as inhibition of c-Myc level at 100 uM incubated for 24 hrs by confocal laser scanning microscopic method; type: functional, cell-based
How it was run: (§6)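 A549 cells on cover glass treated 24 h at 100 µM, permeabilized with PEM-Triton X-100 0.5% and fixed in 3.7% formaldehyde. Direct immunostaining 2 h at 37°C in darkness with anti-PD-L1-AlexaFluor647 (excitation 650, emission 665 nm) and anti-c-Myc-FITC (excitation 488, emission 496–535 nm). Confocal microscopy, 63x oil objective.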

A549 [20] = test: Immunomodulatory activity in human A549 cells assessed as inhibition of PD-L1 level at 100 uM incubated for 24 hrs by confocal laser scanning microscopic method; type: functional, cell-based; how it was run: as §6
[21] = biological target: Programmed cell death 1 ligand 1 (Homo sapiens) (UniProt Q9NZQ7); test: Binding affinity to PDL1 (unknown origin) assessed as change in melting temperature at 100 uM by fluorescence based real time RT-PCR analysis
[22] = biological target: Vascular endothelial growth factor receptor 2 (Homo sapiens) (UniProt P35968)
HT-29 [23] = test: Antiproliferative activity against human HT-29 cells at 200 uM incubated for 24 hrs in presence of Jurkat T cells by trypan blue staining based Neubauer chamber method relative to control; type: functional; how it was run: as §3
HMEC-1 [24] = test: Effect on VEGFR2 in HMEC1 cells assessed as membrane VEGFR2 level at 100 uM incubated for 24 hrs by flow cytometric analysis relative to control; type: functional, Homo sapiens
How it was run: (§7)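 HMEC-1 cells exposed 24 h to compound at 100 µM. Membrane VEGFR-2 measured on fixed cells stained with Alexa Fluor 647 anti-CD309; total VEGFR-2 measured after Triton X-100 permeabilization before fixation. Read by flow cytometry as % of DMSO control.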

HMEC-1 [25] = test: Effect on VEGFR2 in HMEC1 cells assessed as total VEGFR2 level at 100 uM incubated for 24 hrs by flow cytometric analysis relative to control; type: functional, Homo sapiens; how it was run: as §7
A549 [26] = test: Effect on VEGFR2 in human A549 cells assessed as membrane VEGFR2 level at 100 uM incubated for 24 hrs by flow cytometric analysis relative to control; type: functional
How it was run: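 A549 cells exposed 24 h to compound at 100 µM. Membrane VEGFR-2 stained on fixed cells with Alexa Fluor 647 anti-VEGFR-2; Triton X-100 permeabilization before fixation used for total VEGFR-2. Flow cytometry, % of DMSO control; mean ± SD of three experiments.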

A549 [27] = test: Effect on VEGFR2 in human A549 cells assessed as total VEGFR2 level at 100 uM incubated for 24 hrs by flow cytometric analysis relative to control; type: functional

Chain of Programmed cell death 1 ligand 1 (Homo sapiens) (Q9NZQ7 whole entry): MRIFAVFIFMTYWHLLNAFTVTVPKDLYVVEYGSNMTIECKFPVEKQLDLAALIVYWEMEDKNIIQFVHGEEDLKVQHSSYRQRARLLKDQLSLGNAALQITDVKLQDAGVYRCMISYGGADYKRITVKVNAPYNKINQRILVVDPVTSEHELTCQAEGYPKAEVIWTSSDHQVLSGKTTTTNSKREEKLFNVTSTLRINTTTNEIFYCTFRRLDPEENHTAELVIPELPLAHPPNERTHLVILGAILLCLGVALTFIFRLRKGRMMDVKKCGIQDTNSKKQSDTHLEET
Chain of Vascular endothelial growth factor receptor 2 (Homo sapiens) (P35968 whole entry): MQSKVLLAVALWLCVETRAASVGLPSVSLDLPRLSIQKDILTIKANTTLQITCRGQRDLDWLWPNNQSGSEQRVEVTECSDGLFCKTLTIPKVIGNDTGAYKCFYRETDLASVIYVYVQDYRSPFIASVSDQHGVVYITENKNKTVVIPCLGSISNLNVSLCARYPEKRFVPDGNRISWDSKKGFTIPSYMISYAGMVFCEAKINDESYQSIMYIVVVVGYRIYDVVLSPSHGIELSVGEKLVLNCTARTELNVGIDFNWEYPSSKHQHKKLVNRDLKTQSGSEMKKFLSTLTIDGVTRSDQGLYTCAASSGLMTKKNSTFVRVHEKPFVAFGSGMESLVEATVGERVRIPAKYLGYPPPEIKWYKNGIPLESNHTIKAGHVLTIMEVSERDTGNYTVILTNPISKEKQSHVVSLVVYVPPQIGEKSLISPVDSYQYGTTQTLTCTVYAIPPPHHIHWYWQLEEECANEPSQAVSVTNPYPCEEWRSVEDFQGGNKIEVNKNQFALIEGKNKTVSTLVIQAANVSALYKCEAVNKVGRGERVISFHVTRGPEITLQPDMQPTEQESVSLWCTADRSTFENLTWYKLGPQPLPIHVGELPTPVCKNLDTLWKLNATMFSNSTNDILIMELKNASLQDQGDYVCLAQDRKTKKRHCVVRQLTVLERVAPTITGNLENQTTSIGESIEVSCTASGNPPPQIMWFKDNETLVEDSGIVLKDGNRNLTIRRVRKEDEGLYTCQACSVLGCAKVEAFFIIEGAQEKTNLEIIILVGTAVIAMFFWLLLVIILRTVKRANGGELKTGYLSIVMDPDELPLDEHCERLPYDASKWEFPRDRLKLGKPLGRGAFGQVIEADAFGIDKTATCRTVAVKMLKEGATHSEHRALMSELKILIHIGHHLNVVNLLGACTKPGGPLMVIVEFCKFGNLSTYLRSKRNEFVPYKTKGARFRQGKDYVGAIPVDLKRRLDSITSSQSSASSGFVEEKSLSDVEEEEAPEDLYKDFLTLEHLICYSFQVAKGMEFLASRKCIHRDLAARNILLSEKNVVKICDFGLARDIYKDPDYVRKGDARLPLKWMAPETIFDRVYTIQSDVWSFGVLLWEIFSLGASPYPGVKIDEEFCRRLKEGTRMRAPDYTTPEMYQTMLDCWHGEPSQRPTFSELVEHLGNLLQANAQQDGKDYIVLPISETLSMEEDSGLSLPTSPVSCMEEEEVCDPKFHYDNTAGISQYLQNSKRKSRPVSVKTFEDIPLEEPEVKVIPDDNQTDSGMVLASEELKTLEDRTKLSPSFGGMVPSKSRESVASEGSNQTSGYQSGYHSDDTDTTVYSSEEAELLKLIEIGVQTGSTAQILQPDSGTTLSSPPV

| SMILES | IC50 (HT-29 [1]) [µM] | IC50 (MCF7) [µM] | IC50 (HeLa) [µM] | IC50 (A549 [2]) [µM] | IC50 (HMEC-1 [3]) [µM] | IC50 (HEK293) [µM] | Activity [4] | MAC (HMEC-1 [5]) [µM] | Activity (A549 [6]) [%] | Activity (A549 [7]) [%] | Activity (A549 [8]) [%] | Activity (A549 [9]) [%] | Activity (A549 [10]) [%] | Activity (A549 [11]) [%] | Activity (A549 [12]) | Activity (HMEC-1 [14]) [%] | Activity (HMEC-1 [15]) [%] | Activity [16] | Ratio (HMEC-1 [17]) | ΔTm [21] [°C] | further results |
| --- | --- | --- | --- | --- | --- | --- | --- | --- | --- | --- | --- | --- | --- | --- | --- | --- | --- | --- | --- | --- | --- |
| COc1ccc(/C=C/c2cccc(NC(=O)Nc3ccc(Cl)cc3)c2)cc1 | 0.52 | 0.4 | 0.7 | 1.5 | 1.8 | 1 | inactive | 0.1 | 25 | 37 | 86 | 48 | 56 | 10 | Active | 56 | 109 | inactive | 100 | 1.18 | Activity (A549 [13]): Active; Activity (HMEC-1 [18]): Active; Activity (A549 [19]): Active; Activity (A549 [20]): Active; ΔTm [22]: 6.25 °C |
| Cc1c(COc2ccc(CN3CCCCC3C(=O)O)cc2Br)cccc1-c1ccccc1 (centres undefined) | 19 | 20 | > 100 | 6 | – | 60 | – | – | 68 | 60 | 55 | – | – | – | – | – | – | – | – | 3.68 | Activity (HT-29 [23]): 53%; Activity (A549 [19]): Active; Activity (A549 [20]): Active |
| CNC(=O)c1cc(Oc2ccc(NC(=O)Nc3ccc(Cl)c(C(F)(F)F)c3)cc2)ccn1 [SORAFENIB] | 17 | 14 | 6.1 | 27 | 34 | 5 | – | 10 | – | – | – | 48 | 92 | 85 | – | 46 | 64 | – | – | – | Activity (HMEC-1 [24]): 46%; Activity (HMEC-1 [25]): 64%; Activity (A549 [26]): 92%; Activity (A549 [27]): 85% |
| COc1ccc(/C=C/c2cccc(NC(=O)Nc3cccc(Cl)c3)c2)cc1 | 3.5 | 4.3 | 11.3 | 7.7 | 2 | 2.4 | inactive | 0.1 | 49 | 65 | 76 | 75 | 52 | 32 | Active | 55 | 106 | inactive | 100 | 3.91 | ΔTm [22]: 8.35 °C |
